Test system: xenograft tumors of murine glioma GL261 cells
Test: GL261 xenograft tumor model
Type: in vivo, C57BL/6 mice
In short: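 About 3 × 10⁶ GL261 cells implanted subcutaneously at the left scapula of male C57BL/6 mice (6–8 weeks). At 100–300 mm³, mice randomized (n = 7/group). Vehicle (0.5% methylcellulose) oral daily. TMZ 100 mg/kg oral every 2 days, alone or with 50 mg/kg. Endpoint: tumour weight; body weight; CD31 immunohistochemistry (1:200) on 4 μm paraffin sections.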

How did the body weight (GL261 xenograft mice, vs control (co-treatment vs TMZ group)) turn out when `Cn1nnc2c(C(N)=O)ncn2c1=O` [TMZ, temozolomide] was run?
The body weight was “significantly decreased”.

And the tumor inhibition rate (TMZ only, 100 mg/kg oral every 2 days)?
The tumor inhibition rate was 34.15%.

Source: publication PMC7016295 (Acta Pharmaceutica Sinica. B, 2019)
